Test: Toxicity liver stage against HepG2, at 10uM
Type: cell-based
Parameters: test concentration 10 uM, cell line HepG2-A16-CD81EGFP
Details: human, HepG2-A16-CD81EGFP cells; read-out: INHIBITION
How it was run: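 Uninfected HepG2-A16-CD81EGFP cells, 3 × 10^3 per well, 1536-well, plated on prespotted compound at 10 μM final, parasite-free screening media added to match infected plates; puromycin 10 μM positive, DMSO 0.5% negative; run in parallel with 48 h PbLuc assay at 37 °C, 5% CO2; viability by CellTiter-Glo luminescence, normalized to controls.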

SMILES	cytotoxicity at 10 µM [%]
c1ccc2c(c1)nc1n2[C@@H](CNCc2nccs2)COC1	-1.4
CCOC(=O)[C@H]1[C@@H](O)C(=O)N(C)C12CCN(C(=O)OCC)CC2	-7.83
NC(=O)c1c(SCCN2CCOCC2)sc2c(O)cc(=O)[nH]c12	1.17
CN(C)S(=O)(=O)c1ccc(-c2nc(C#N)c(NC3CCCCC3)o2)o1	-16
Cc1cc(C(=O)Nc2n[nH]c(C3CC3)n2)c2c(C)nn(C)c2n1	0.583
O=C(N1CCOCC1CO)C1(c2cccs2)CCCC1 (configuration not stated)	0.161
O=C(NCC(O)c1ccoc1)Nc1cccs1 (configuration not stated)	-11.1
CCOC1CC2(CCN(C(=O)COC)CC2)c2cc(F)ccc21 (configuration not stated)	-136
CCn1cc2c(n1)CN(S(=O)(=O)Cc1ccccc1)CC2COC (configuration not stated)	10.6
COc1cc(N2CCCn3cnc(COCCO)c3C2)ncn1	-3.61
COCCN(C)C(=O)c1nc2c(s1)CCCN2S(C)(=O)=O	-143
O=C(C1CCOCC1)N1CC[C@@H]2[C@H]1CCC(=O)N2c1ccccc1	5.5
CCOCC1CN(Cc2ccoc2)Cc2cn(CC3CC3)nc21 (configuration not stated)	12.1
Cn1ncc2c1NC(=O)CC2c1c(F)cccc1Cl (configuration not stated)	46.1
Cc1n[nH]c2c1C(c1ccsc1)SCC(=O)N2 (configuration not stated)	4.21
CN1CCc2c(C#N)c(NCc3ccco3)n3cnnc3c2C1	-13.7
CC(=O)N1[C@H](Cn2cncn2)C[C@@H]2CN(S(C)(=O)=O)CC[C@@H]21	-10.9
Cc1nn(CC(=O)N2CCN(Cc3cnn(C)c3C)CC2)cc1Cl	-3.22
CCCn1ccc(C(=O)N2CCC(C)CC2)n1	-7.01
Cc1ncc2c(n1)CCCC2NC(=O)c1ccncc1 (configuration not stated)	-19.4
CC(=O)N[C@H]1CCO[C@@H](c2cccc(NC(=O)C(C)(C)C)c2)C1	6.17
CN1CCCC(c2nccnc2-c2cccc(C(F)(F)F)c2)C1 (configuration not stated)	7.75
CN1CCCCC1(C)C(=O)N1CCC(c2ccccn2)CC1 (configuration not stated)	1.66

SMILES	cytotoxicity at 10 µM [%]
Cn1ccc2cc(CC3COCCN(C(=O)c4ccccn4)C3)ccc21 (configuration not stated)	4.57
Cc1nc(CNC(=O)C(C)Oc2ccccc2F)no1 (configuration not stated)	5.43
CSc1nnc(CNC(=O)Nc2ccccc2Br)n1C	1.31
CC(=O)N1CCCCC[C@@H]2[C@@H]1[C@H](c1cccc(F)c1)CN2C(C)=O	5.21
Cc1cc(C)nc(N2CCC(c3cc(CCO)[nH]n3)C2)n1 (configuration not stated)	4.15
Cc1cc(C2CCCN(S(=O)(=O)c3cn[nH]c3)C2)ccn1 (configuration not stated)	-1.77
CCn1ncc(CN2CCC(O)(Cn3ccc4ncccc43)CC2)c1C	-0.692
O=C(O)CCc1cccc(C2CCCN2Cc2cccc(Cl)c2)n1 (configuration not stated)	-22.6
CN(CC(=O)N(C)C(c1cccnc1)c1ccc(F)c(F)c1)C1CC1 (configuration not stated)	-3.57
Cc1ccc(C(=O)NC2CCCN(S(C)(=O)=O)C2)c(=O)[nH]1 (configuration not stated)	10.6
Cc1ccc(CNC(=O)Nc2nncs2)n1C	-0.545
Cc1cc(NC(=O)CO)nn1-c1ccc(Cl)cc1Cl	-142
CCN(CC)CCN(CC(C)C)c1cc(C(F)(F)F)nc2ncnn12	-5.39
COc1cccc(NC(=O)CN(C(C)C)C2CC2)c1	-2.83
CN(Cc1nc(CS(C)(=O)=O)no1)c1ccccc1	4.04
COC(=O)CC1CSCCN1C(=O)CCc1c(C)nn(C)c1C (configuration not stated)	-2.65
COc1ccc(OCc2noc(CN(C)C3CCS(=O)(=O)C3)n2)cc1 (configuration not stated)	12.5
Cc1nnc(C(C)Nc2cccc(COCCc3ccccc3)c2)o1 (configuration not stated)	-3.51
Cc1csc(C2(NC(=O)CCc3ccncc3)CCCC2)n1	-12.1
CC(C)(C)c1noc(CCC(=O)N2CCN(Cc3ccco3)CC2)n1	6.11
Cc1noc(C)c1CNC(=O)N1CCN(CC2CC2)CC1	-6.48
COc1ccc(C2CCCN2Cc2nnnn2C2CC2)cc1OC (configuration not stated)	2.49
C=C(C)CN(CC)C(=O)c1cc(F)ccc1N1CCN(C)CC1	-1.18

SMILES	cytotoxicity at 10 µM [%]
CC1CN(c2ccc(CNC(=O)NCCn3ccnc3)cn2)CCO1 (configuration not stated)	8.4
CN1CCN(C(=O)c2cc[nH]c(=O)c2)Cc2ccccc21	-18.1
O=C(c1cccn1-c1ccc2c(c1)OCCO2)N1CCCC1	-9.42
CC(O)CN1CCC(CN(C)CCC(=O)NC2CCCCC2)CC1 (configuration not stated)	4.11
CCC1C(=O)NCCN1c1nccc(C)n1 (configuration not stated)	0.889
CC(NC1CCN(CC(=O)N(C)C)CC1)c1cnn(C(C)C)c1 (configuration not stated)	-0.54
Cc1cc(C2CCCN(CC(=O)N3CCCc4ccccc43)C2)n[nH]1 (configuration not stated)	-4.14
Cc1ccc2nc(CN3CCCCC3C(=O)N3CCOCC3)cn2c1 (configuration not stated)	3.13
CN(C)c1nccc(N(C)C2CCN(CC3CCOC3)CC2)n1 (configuration not stated)	-18.9
Cc1cnn(CCNCC(=O)N(C)C(C)c2ccccc2)c1 (configuration not stated)	8.83
COc1ccccc1C(C)(C)NC(=O)NCCC(=O)NC1CCCC1	8.42
Cc1nc(-c2ccccc2)sc1CSCCS(C)(=O)=O	3.85
O=C(C1SCCc2sccc21)N1CCC(O)CC1 (configuration not stated)	-7.38
CCS(=O)(=O)c1ccc(N2CCC(NC(C)=O)CC2)cc1	10.6
O=C(Cc1ccc(F)cc1)NCCNCC1CNc2ccnn2C1 (configuration not stated)	-3.47
Cc1c(Br)cccc1C(=O)NC(C)CN1CCCC1=O (configuration not stated)	-1.58
COCCCN1CCC(NC(=O)C(C)C)CC1	-11.9
CSc1ccc(C(CNC(=O)C2CC2)N2CCc3sccc3C2)cc1 (configuration not stated)	-5.31
CC(C)(C)c1n[nH]c(C2CN(C(=O)c3cc(Cl)c[nH]3)CCO2)n1 (configuration not stated)	-10.6
CCOc1ncccc1NC(=O)c1cc2c(s1)CCC2	-15
Cc1[nH]c(=O)[nH]c(=O)c1CN1CCCC(CCc2ccccc2F)C1 (configuration not stated)	-4.19
Nc1nc(CCCNC(=O)c2ccccc2C2CCNC2)cs1 (configuration not stated)	-3.06
CC(C)c1nnc2sc(CC3CCS(=O)(=O)CC3)nn12	4.62

SMILES	cytotoxicity at 10 µM [%]
CC(C)Cn1cncc1Cn1cccc(C(F)(F)F)c1=O	-10.2
C[C@@H]1CN(CC(=O)NCc2ccccn2)C[C@]1(C)O	-5.68
Cn1ncc2c(N3CC[C@H](O)C3)nc(-c3ccncc3)nc21	4.63
CC(C)Oc1ccc(CN2CCCC(N3CCCC3)C2)cc1CO (configuration not stated)	0.271
c1cc(-c2ccn(CCN3CCCC3)n2)cc(-c2nccs2)c1	-8.96
Cc1ccc2nc(C)c(C)c(C(=O)NCCCn3ccnn3)c2c1	17.8
Fc1cccc(C2(CNC3CCCNC3)CCOCC2)c1 (configuration not stated)	0.979
COCC1(CNC(=O)[C@@]23CNC[C@@H]2CN(C2CCCC2)C3)CC1	-11.9
CCC(=O)NC(CC)c1ccccc1C (configuration not stated)	5.14
Cc1nn(-c2ccccc2)c(C)c1-c1ccnc(N2CCC(O)CC2)n1	-1.74
CN(CCc1ccccc1)C1CCCN(Cc2nccn2C)C1 (configuration not stated)	-18.5
CCC(C(=O)NCc1ccncc1)N(c1ccc(OC)cc1)S(C)(=O)=O (configuration not stated)	-10.2
Cn1cc(C(=O)N2CCCC(Cc3nccs3)C2)cn1 (configuration not stated)	3.83
CNc1nc(CNC(=O)Nc2cccc(-c3ncc(C)o3)c2)cs1	-7.57
CCOC(=O)c1sc2ccsc2c1CNC(=O)COC	1.51
Cc1cnn(CC2CCCN2C(=O)CCc2cscn2)c1 (configuration not stated)	-11.9
CCc1noc(C)c1C(=O)N1CCCC1Cn1nc(C)cc1C (configuration not stated)	-5.48
CCc1nnc2n1CCN(C(=O)CN(C)Cc1ccccc1)C2	-6.22
CC(=O)N1CCN(C(=O)NCc2csc(Br)c2)CC1	-6.31
Cc1nnc2n1CCN(C(=O)c1cc(Cl)c(Cl)n1C)C2	-4.05
NC(=O)c1cnn2c1NCC(CNCCCOc1ccccc1F)C2 (configuration not stated)	-5.56
COCCN1CCN(Cc2noc(C3CC3)n2)CC1C (configuration not stated)	1.43
Cc1ccc(NC(=O)NCCCc2n[nH]c(N)c2C#N)cc1	-4.71

SMILES	cytotoxicity at 10 µM [%]
COCCOc1ccc(NC(=O)C2CCC2)cn1	-9.65
O=C(Cc1ccc2c(c1)OCCO2)NC1CCN(CC(F)F)CC1	-9.86
CC(Cn1cccn1)NC(=O)NCc1ccccn1 (configuration not stated)	6.79
CCNC(=O)C1CCN(Cc2csc(-c3ccc(C)o3)n2)CC1	6.26
CCN1CCN(CC(O)c2ccc(F)cc2)CC1 (configuration not stated)	-9.41
CN(C)c1cc(C(=O)N2CCCN(Cc3cscn3)CC2)ccn1	-15
CCc1nc(C2CCCN2Cc2nc3ccccc3o2)no1 (configuration not stated)	3.06
COc1cc2c(cc1CNC(Cc1cccs1)c1nccs1)OCO2 (configuration not stated)	-1.88
Cn1nc(CN2CCCC2)c2c1CN(C(=O)Nc1cccc(F)c1)CC2	5.98
c1cc(CNCC2OCCc3cn(CC4CCOCC4)nc32)ccn1 (configuration not stated)	3.68
CCN1C(=O)C(c2ccccc2)CC12CCN(CCO)CC2 (configuration not stated)	1.26
c1coc(CN2CCc3onc(Cn4cccc4)c3C2)c1	8.43
CC(C)CN1CCS(=O)(=O)[C@@H]2CCN(S(=O)(=O)N(C)C)CC[C@@H]21	7.25
Cc1ccc(C(=O)N2C[C@@H]3OCCN(CCN4CCCC4)[C@@H]3C2)cn1	2.39
COc1ccccc1CN1C[C@@H]2CN(Cc3cccnc3)CCO[C@@H]2C1	12.3
CN1[C@H](Cn2cncn2)C[C@@H]2CN(Cc3cccc(C#N)c3)CC[C@@H]21	-9.78
CN(C)C(=O)[C@@H]1C[C@@H]2CCN(Cc3nccs3)C[C@@H]2O1	2.67
COc1cc(N2CCC3(CCCN(C(=O)c4cccnc4)C3)C2)ncn1 (configuration not stated)	-149
Cc1nc(CN2C[C@H]3C[C@H](C(=O)NCC4CC4)N(C)[C@H]3C2)cs1	-5.13
O=C(NCC1CC1)[C@H]1C[C@H]2CN(C(=O)NCC3CCCCC3)C[C@@H]1O2	3.79

Source: ChEMBL document CHEMBL4513216, “Probing the Open Global Health Chemical Diversity Library for Multistage-Active Starting Points for Next-Generation Antimalarials” (ACS Infect Dis, 2020)
